Active and inactive are the calls of the source. No cut-off for these calls is given here.
Legend:
[1] = Cytotoxicity against human Caco2 cells after 3 to 4 days; assay type: cell-based; conditions: Caco-2 cells
Outline: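 Cells seeded at 20,000–75,000 per well with compound dilutions, incubated 3–4 days at 37°C, and counted on a Coulter particle counter; CC50 is the concentration inhibiting proliferation by 50%.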

[2] = system: Human immunodeficiency virus 1; test: Antiviral activity against X4 tropic HIV-1 3B infected in human Raji cells expressing DC-SIGN gene assessed as inhibition of virus capture by Raji cells after 60 mins by ELISA; assay type: functional, organism-based; conditions: Human immunodeficiency virus 1, 3B, 1 h
[3] = Antiviral activity against SIV mac251 infected in human Raji cells expressing DC-SIGN gene assessed as inhibition of virus capture by Raji cells after 60 mins by ELISA; assay type: functional, cell-based, Simian immunodeficiency virus - mac; conditions: Simian immunodeficiency virus, 251, Raji, 1 h
[4] = Binding affinity to HIV-1 3B gp120 assessed as dissociation rate constant after 6 mins by SPR analysis in presence of 10 mM CaCl2; set-up: species or system Human immunodeficiency virus 1
[5] = Binding affinity to HIV-1 3B gp120 after 6 mins by SPR analysis in presence of 10 mM CaCl2; set-up: species or system Human immunodeficiency virus 1
PBMC [6] = test: Immunostimulatory activity against human PBMC assessed as IL1-beta production at 21 uM after 72 hrs; assay type: functional, cell-based
Outline: (§1)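 Unstimulated PBMCs and PHA-blasts from three donors, in three independent experiments, cultured with test compound at 20 μg/ml (21 or 22 μM). Supernatants collected after 72 h. The cytokine profile was read on a Bio-Plex 27-plex human cytokine bead immunoassay, using beads coupled to cytokine-specific monoclonal antibodies and run per the kit instructions.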

PBMC [7] = test: Immunostimulatory activity against human PBMC assessed as IL-1ra production at 21 uM after 72 hrs; assay type: functional, cell-based; outline: as §1
PBMC [8] = test: Immunostimulatory activity against human PBMC assessed as IL-6 production at 21 uM after 72 hrs; assay type: functional, cell-based; outline: as §1
PBMC [9] = test: Immunostimulatory activity against human PBMC assessed as IL-12 production at 21 uM after 72 hrs; assay type: functional, cell-based; outline: as §1
PBMC [10] = test: Immunostimulatory activity against human PBMC assessed as TNF-alpha production at 21 uM after 72 hrs; assay type: functional, cell-based; outline: as §1
PBMC [11] = test: Immunostimulatory activity against human PBMC assessed as IL1-beta production at 22 uM after 72 hrs; assay type: functional, cell-based; outline: as §1
PBMC [12] = test: Immunostimulatory activity against human PBMC assessed as IL-6 production at 22 uM after 72 hrs; assay type: functional, cell-based; outline: as §1
PBMC [13] = test: Immunostimulatory activity against human PBMC assessed as IL-12 production at 22 uM after 72 hrs; assay type: functional, cell-based; outline: as §1
PBMC [14] = test: Immunostimulatory activity against human PBMC assessed as IL-15 production at 22 uM after 72 hrs; assay type: functional, cell-based; outline: as §1
PBMC [15] = test: Immunostimulatory activity against human PBMC assessed as eotoxin production at 22 uM after 72 hrs; assay type: functional, cell-based
Outline: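 In three independent experiments, PBMCs and PHA-blasts from three donors were cultured with compound for 72 h. Supernatants were analysed with a bead-based 27-plex human cytokine immunoassay covering interleukins, chemokines, growth factors, IFN-γ and TNF-α.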

PBMC [16] = test: Immunostimulatory activity against human PBMC assessed as FGF production at 22 uM after 72 hrs; assay type: functional, cell-based
PBMC [17] = test: Immunostimulatory activity against human PBMC assessed as MCP-1 production at 22 uM after 72 hrs; assay type: functional, cell-based; outline: as §1
PBMC [18] = test: Immunostimulatory activity against human PBMC assessed as MIP-1alpha production at 22 uM after 72 hrs; assay type: functional, cell-based; outline: as §1
PBMC [19] = test: Immunostimulatory activity against human PBMC assessed as suppression of G-CSF production at 22 uM after 72 hrs; assay type: functional; outline: as §1
[20] = system: Human immunodeficiency virus 1; test: Antiviral activity against HIV-1 3B infected in human HUT78 cells assessed as prevention of syncytium formation between persistently HIV-1 3B-infected HUT-78 cells and uninfected SupT1 cells compound preexposed at pH 4 after 3 to 4 days by ELISA; assay type: functional, organism-based; conditions: SUP-T1
[21] = system: Human immunodeficiency virus 1; test: Antiviral activity against HIV-1 3B infected in human HUT78 cells assessed as prevention of syncytium formation between persistently HIV-1 3B-infected HUT-78 cells and uninfected SupT1 cells compound preexposed to high temperature after 3 to 4 days by ELISA; assay type: functional, organism-based; conditions: SUP-T1
[22] = system: Human immunodeficiency virus 1; test: Ratio of EC90 to EC50 for R5 tropic HIV-1 clade A isolate UG273 infected in human PBMC; assay type: functional
Outline: (§2)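 PBMCs from healthy donors were PHA-stimulated (2 μg/ml, 3 days, 37°C), then seeded at 0.5 × 10^6 per well with compound dilutions in RPMI 1640 with 10% FCS and IL-2 (25 U/ml). Virus was added at 250 pg p24 or p27/ml final. On day 12, supernatant HIV-1 p24 or HIV-2 p27 was measured by ELISA, giving EC50 and EC90.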

[23] = system: Human immunodeficiency virus 1; test: Ratio of EC90 to EC50 for R5 tropic HIV-1 clade G isolate BCF-DIOUM infected in human PBMC; assay type: functional; outline: as §2
[24] = system: Human immunodeficiency virus 1; test: Ratio of EC90 to EC50 for X4 tropic HIV-1 3B infected in human PBMC; assay type: functional; outline: as §2
[25] = system: Human immunodeficiency virus 1; test: Ratio of EC90 to EC50 for X4 tropic HIV-1 Bal infected in human PBMC; assay type: functional; conditions: in the assay text read “R5 tropic” for “X4 tropic”; outline: as §2
[26] = Cytotoxicity against mouse L1210 cells after 3 to 4 days; assay type: cell-based
[27] = system: Human immunodeficiency virus 1; test: Antiviral activity against HIV-1 3B infected in human CEM cells assessed as inhibition of virus-induced cytopathicity after 3 to 4 days by microscopic analysis; assay type: functional, organism-based; conditions: Human immunodeficiency virus 1, 3B, CCRF-CEM
Outline: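 CEM or C8166 cells at 5 × 10^5/ml infected with HIV-1 at 100 CCID50 per ml, then mixed 1:1 with compound dilutions and held at 37°C for 3–4 days. Giant cells were counted microscopically at ×100 against untreated infected cultures. EC50 is the concentration cutting syncytium formation by 50%.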

[28] = system: Human immunodeficiency virus 2; test: Antiviral activity against HIV-2 ROD infected in human MT4 cells assessed as inhibition of virus-induced cytopathicity after 7 days by trypan blue staining; assay type: functional, organism-based; conditions: Human immunodeficiency virus 2, ISOLATE ROD, MT4, 168 h
[29] = Antiviral activity against SIV mac251 infected in human MT4 cells assessed as inhibition of virus-induced cytopathicity after 7 days by trypan blue staining; assay type: functional, cell-based, Simian immunodeficiency virus - mac; conditions: Simian immunodeficiency virus, 251, MT4, 168 h
Outline: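 MT-4 cells (5 × 10^5/ml) infected with SIV at 100 CCID50/ml, mixed 1:1 with compound dilutions, incubated at 37°C; viable cells in infected and mock-infected cultures counted by trypan blue; EC50 and CC50 are concentrations reducing viable cell number by 50% in each.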

[30] = system: Human immunodeficiency virus 1; test: Antiviral activity against R5 tropic HIV-1 clade A isolate UG273 infected in human PBMC assessed as inhibition of viral replication […] by ELISA; assay type: functional, organism-based; conditions: Human immunodeficiency virus 1, clade A isolate UG273
Outline: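 PBMCs from healthy donors were stimulated with PHA (2 μg/ml) for 3 days, then seeded at 0.5 × 10^6 cells/well in RPMI 1640 with 10% FCS, IL-2 (25 U/ml) and compound. Virus was added at a final 250 pg p24/ml. Supernatant was taken at day 12 for p24 antigen ELISA.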

Compound | CC50 [1] [µM] | IC50 [2] [µM] | IC50 [3] [µM] | Kd [4] [×10⁻³ /s] | Kd [5] [µM] | Activity (PBMC [6]) | Activity (PBMC [7]) | Activity (PBMC [8]) | Activity (PBMC [9]) | Activity (PBMC [10]) | Activity (PBMC [11]) | Activity (PBMC [12]) | Activity (PBMC [13]) | Activity (PBMC [14]) | Activity (PBMC [15]) | Activity (PBMC [16]) | Activity (PBMC [17]) | Activity (PBMC [18]) | fold change (FC) (PBMC [19]) | Activity [20] | also measured
CN[C@@H]1[C@H](O[C@@H]2OC[C@@H](O)[C@H](O)[C@H]2O)[C@@H](O)[C@H](O[C@H]2c3cc(C)c(C(=O)N[C@H](C)C(=O)O)c(O)c3-c3c(cc4c(c3O)C(=O)c3cc(OC)cc(O)c3C4=O)[C@@H]2O)O[C@@H]1C [PRADIMICIN A] | > 50 | 3.5 | 16 | 6.1 | 0.41 | inactive | inactive | inactive | inactive | inactive | inactive | inactive | inactive | inactive | inactive | inactive | inactive | inactive | 2 | Active | Activity [21]: Active; Ratio [22]: 2; Ratio [23]: 2; Ratio [24]: 2; Ratio [25]: 2; CC50 [26]: > 50 µM; EC50 [27]: 5.9 µM; EC50 [28]: 5 µM; EC50 [29]: 5 µM; EC50 [30]: 5.9 µM
CN[C@@H]1[C@H](O[C@@H]2O[C@H](CO)[C@@H](O)[C@H](OS(=O)(=O)O)[C@H]2O)[C@@H](O)[C@H](O[C@H]2c3cc(C)c(C(=O)N[C@H](C)C(=O)O)c(O)c3-c3c(cc4c(c3O)C(=O)c3cc(OC)cc(O)c3C4=O)[C@@H]2O)O[C@@H]1C [PRADIMICIN S] | > 230 | 11 | 16 | 5.11 | 0.4 | inactive | inactive | inactive | inactive | inactive | inactive | inactive | inactive | inactive | inactive | inactive | inactive | inactive | 2 | Active | Activity [21]: Active; Ratio [22]: 2; Ratio [23]: 2; Ratio [24]: 2; Ratio [25]: 2; CC50 [26]: > 230 µM; EC50 [27]: 8.9 µM; EC50 [28]: 4.7 µM; EC50 [29]: 8.1 µM; EC50 [30]: 15 µM

Reference: ChEMBL document CHEMBL1671680, “Pradimicin S, a highly soluble nonpeptidic small-size carbohydrate-binding antibiotic, is an anti-HIV drug lead for both microbicidal and systemic use” (Antimicrob Agents Chemother, 2010)
